SMILES strings stand for the structures. Values after ≈ are worked out from the molar mass of the structure shown.

The target of one series is CYP2C9 (Homo sapiens, UniProt P11712). As to the kind of experiment: Inhibition of CYP2C9 in human liver microsomes using diclofenac as substrate at 10 uM incubated for 10 min by LC-MS/MS analysis relative to control. The class given is ADME, Microsome. The settings on record: probe diclofenac. The method, boiled down: (§1)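 Human liver microsomes (0.253 mg mL−1) were used with probe substrates: phenacetin 90 μM (1A2), diclofenac 8 μM (2C9), S-mephenytoin 20 μM (2C19), dextromethorphan 4 μM (2D6), and midazolam 2 μM plus testosterone 50 μM (3A4). Test compound was at 10 μM. Mixtures were preincubated 5 min at 37 °C, then started with an NADPH regenerating system and run 10 min at 37 °C. Reactions were stopped with internal standard and supernatant analysed by LC-MS/MS. Isoform-selective inhibitors at 10 μM served as positive controls.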
Sequence of CYP2C9 (P11712 whole entry, canonical isoform): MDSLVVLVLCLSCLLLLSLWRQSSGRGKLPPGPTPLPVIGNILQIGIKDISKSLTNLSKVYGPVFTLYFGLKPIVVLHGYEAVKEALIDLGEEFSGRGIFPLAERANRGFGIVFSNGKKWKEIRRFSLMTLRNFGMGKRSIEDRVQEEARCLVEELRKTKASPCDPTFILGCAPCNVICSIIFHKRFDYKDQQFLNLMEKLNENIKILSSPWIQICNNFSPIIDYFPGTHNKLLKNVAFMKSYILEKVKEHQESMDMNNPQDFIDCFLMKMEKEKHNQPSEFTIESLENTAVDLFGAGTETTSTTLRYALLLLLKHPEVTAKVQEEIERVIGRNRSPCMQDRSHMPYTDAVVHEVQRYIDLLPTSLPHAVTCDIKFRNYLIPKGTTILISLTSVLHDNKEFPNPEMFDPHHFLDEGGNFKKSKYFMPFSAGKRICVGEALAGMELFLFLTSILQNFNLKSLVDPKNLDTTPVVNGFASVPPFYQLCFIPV

Another series has as its system DU-145. As to the kind of experiment: Cytotoxicity against human DU-145 cells assessed as reduction in cell viability at 32 uM incubated for 24 hrs by CCK-8 assay. The class given is toxicity, cell-based. The settings on record: du-145, 24 h. The procedure, abridged:
(§2)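 Cells from ATCC were grown in RPMI-1640 or DMEM with 10% FBS and 1% penicillin/streptomycin. They were seeded at 5 × 10^4 cells/well and allowed to adhere overnight at 37 °C, 5% CO2, with at least 6 replicates per group. Compounds were applied at 2–64 μM for 24 h; medium-only wells served as control. Viability was measured by CCK-8 absorbance at 450 nm.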

The target in a further series is T1, CYP1A2 (Homo sapiens, UniProt P05177).
T1 sequence (P05177 whole entry): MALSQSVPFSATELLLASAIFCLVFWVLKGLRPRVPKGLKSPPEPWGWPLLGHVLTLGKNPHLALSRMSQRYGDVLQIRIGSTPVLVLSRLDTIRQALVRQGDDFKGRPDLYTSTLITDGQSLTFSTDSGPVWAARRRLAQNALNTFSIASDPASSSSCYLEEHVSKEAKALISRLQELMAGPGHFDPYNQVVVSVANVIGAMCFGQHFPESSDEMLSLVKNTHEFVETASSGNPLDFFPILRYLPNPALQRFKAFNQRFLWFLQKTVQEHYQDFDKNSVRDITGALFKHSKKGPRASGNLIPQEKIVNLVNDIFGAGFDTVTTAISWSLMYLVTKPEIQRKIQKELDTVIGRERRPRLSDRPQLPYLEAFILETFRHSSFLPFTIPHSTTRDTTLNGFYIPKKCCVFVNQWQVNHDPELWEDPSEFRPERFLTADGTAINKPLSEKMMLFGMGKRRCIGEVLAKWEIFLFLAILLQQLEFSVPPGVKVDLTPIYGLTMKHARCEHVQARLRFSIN
As to the kind of experiment: Inhibition of CYP1A2 in human liver microsomes using phenacetin as substrate at 10 uM incubated for 10 min by LC-MS/MS analysis relative to control. The class given is ADME, Microsome. The conditions noted are these: probe phenacetin. The procedure, abridged:
as §1

For series [1], the system named is Candida albicans. The experiment in a line: Antifungal activity against Candida albicans ATCC SC5314 assessed as fungal growth inhibition. The class given is functional. The method, boiled down: (§3)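 Broth microdilution per NCCLS M27-A3, with fluconazole as positive control. Assay medium was RPMI 1640 buffered with MOPS. Inocula were diluted to 1–5 × 10^3 CFU mL−1 and seeded in 96-well plates. Compounds were dissolved in DMSO and serially diluted in the growth medium. MIC was the read-out.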

The next series concerns the target CYP3A4 (Homo sapiens, UniProt P08684). As to the kind of experiment: Inhibition of CYP3A4 in human liver microsomes using midazolam and testosterone as substrates at 10 uM incubated for 10 min by LC-MS/MS analysis relative to control. In kind it is ADME, Microsome. The settings on record: probe midazolam and testosterone. The procedure, abridged:
as §1

Another series addresses CYP2D6 (Homo sapiens, UniProt P10635). The experiment in a line: Inhibition of CYP2D6 in human liver microsomes using dextromethorphan as substrate at 10 uM incubated for 10 min by LC-MS/MS analysis relative to control. In kind it is ADME, Microsome. The conditions noted are these: probe dextromethorphan. The procedure, abridged: as §1
A further series has as its system MDA-MB-231. The experiment in a line: Cytotoxicity against human MDA-MB-231 cells assessed as reduction in cell viability at 32 uM incubated for 24 hrs by CCK-8 assay. The conditions noted are these: mda-mb-231, 24 h. The class given is toxicity, cell-based. The procedure, abridged:
as §2

Another series concerns L929. As to the kind of experiment: Cytotoxicity against mouse L929 cells assessed as reduction in cell viability at 32 uM incubated for 24 hrs by CCK-8 assay. The class given is toxicity, cell-based. The conditions noted are these: l929, 24 h. The procedure, abridged: as §2
Series [2] can be described thus: Metabolic stability in human liver microsomes assessed as intrinsic clearance measured upto 60 min by LC-MS/MS analysis. In kind it is ADME, Microsome. The conditions noted are these: 1 h. The method, boiled down: (§4)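 Human liver microsomes were diluted to 0.59 mg mL−1 in 100 mM potassium phosphate buffer and prewarmed 10 min at 37 °C. Compound was added from a 100 μM working solution. Incubation was 60 min at 37 °C with NADPH, alongside a no-cofactor control. Samples taken at 5, 15, 30, 45 and 60 min were quenched in acetonitrile containing tolbutamide and labetalol, centrifuged, and analysed by LC-MS/MS.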

For another series, the system named is Pichia kudriavzevii. As to the kind of experiment: Antifungal activity against Pichia kudriavzevii GIM 2.1 assessed as fungal growth inhibition. The class given is functional. The method, boiled down: as §3
The nature of series [3]: Metabolic stability in human liver microsomes assessed as remaining measured upto 60 min by LC-MS/MS analysis. In kind it is ADME, Microsome. The conditions noted are these: read-out: Stability. The method, boiled down:
as §4

Series [4] has as its system Candida albicans. As to the kind of experiment: Antifungal activity against Candida albicans CPCC400616 assessed as fungal growth inhibition. In kind it is functional. The procedure, abridged: as §3
Another series deals with Nakaseomyces glabratus. The experiment in a line: Antifungal activity against clinical isolate Candida glabrata assessed as fungal growth inhibition. In kind it is functional. The method, boiled down:
as §3

For another series, the system named is Candida parapsilosis. The experiment in a line: Antifungal activity against Candida parapsilosis GIM 2.190 assessed as fungal growth inhibition. In kind it is functional. The conditions noted are these: Lodderomyces parapsilosis. The procedure, abridged: as §3
The next series concerns the target CYP2C19 (Homo sapiens, UniProt P33261). The experiment in a line: Inhibition of CYP2C19 in human liver microsomes using S-mephenytoin as substrate at 10 uM incubated for 10 min by LC-MS/MS analysis relative to control. The settings on record: probe S-mephenytoin. The class given is ADME, Microsome. The method, boiled down:
as §1

The next series relates to Cryptococcus neoformans. The experiment in a line: Antifungal activity against Cryptococcus neoformans CGMCC 2.3161 assessed as fungal growth inhibition. The class given is functional. The procedure, abridged: as §3
A short description of series [5]: Metabolic stability in human liver microsomes assessed as half life measured upto 60 min by LC-MS/MS analysis. The class given is ADME, Microsome. The method, boiled down: as §4
A further series concerns Candida tropicalis. The experiment in a line: Antifungal activity against Candida tropicalis CGMCC 2.3739 assessed as fungal growth inhibition. The class given is functional. The procedure, abridged:
as §3

Sequence of CYP2C19 (P33261 whole entry): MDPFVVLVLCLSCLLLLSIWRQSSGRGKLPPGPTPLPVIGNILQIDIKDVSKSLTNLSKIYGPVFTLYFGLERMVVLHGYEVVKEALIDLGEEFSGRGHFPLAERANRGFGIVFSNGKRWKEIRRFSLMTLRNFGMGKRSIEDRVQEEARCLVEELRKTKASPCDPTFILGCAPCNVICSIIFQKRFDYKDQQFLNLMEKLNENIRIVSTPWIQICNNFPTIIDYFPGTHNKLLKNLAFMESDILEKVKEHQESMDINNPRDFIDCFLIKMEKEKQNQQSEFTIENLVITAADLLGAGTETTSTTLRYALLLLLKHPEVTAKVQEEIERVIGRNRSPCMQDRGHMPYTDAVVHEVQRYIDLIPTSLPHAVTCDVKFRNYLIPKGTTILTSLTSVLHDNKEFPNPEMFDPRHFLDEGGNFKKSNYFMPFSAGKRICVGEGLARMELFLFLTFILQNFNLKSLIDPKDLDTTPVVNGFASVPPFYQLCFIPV
Sequence of CYP2D6 (P10635 whole entry): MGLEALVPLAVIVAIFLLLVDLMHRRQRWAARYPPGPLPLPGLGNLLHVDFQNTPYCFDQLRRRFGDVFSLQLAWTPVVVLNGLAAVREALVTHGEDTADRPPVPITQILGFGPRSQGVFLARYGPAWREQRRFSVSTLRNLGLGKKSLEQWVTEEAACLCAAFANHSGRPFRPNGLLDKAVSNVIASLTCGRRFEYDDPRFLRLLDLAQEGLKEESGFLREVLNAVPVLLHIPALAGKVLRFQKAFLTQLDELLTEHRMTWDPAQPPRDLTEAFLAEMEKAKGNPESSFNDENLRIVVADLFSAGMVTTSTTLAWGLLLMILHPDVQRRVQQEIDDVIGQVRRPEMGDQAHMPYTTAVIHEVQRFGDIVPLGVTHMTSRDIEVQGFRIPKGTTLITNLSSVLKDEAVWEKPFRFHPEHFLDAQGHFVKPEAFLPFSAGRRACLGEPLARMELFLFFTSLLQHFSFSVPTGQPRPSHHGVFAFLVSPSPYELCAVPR
Sequence of CYP3A4 (P08684 whole entry): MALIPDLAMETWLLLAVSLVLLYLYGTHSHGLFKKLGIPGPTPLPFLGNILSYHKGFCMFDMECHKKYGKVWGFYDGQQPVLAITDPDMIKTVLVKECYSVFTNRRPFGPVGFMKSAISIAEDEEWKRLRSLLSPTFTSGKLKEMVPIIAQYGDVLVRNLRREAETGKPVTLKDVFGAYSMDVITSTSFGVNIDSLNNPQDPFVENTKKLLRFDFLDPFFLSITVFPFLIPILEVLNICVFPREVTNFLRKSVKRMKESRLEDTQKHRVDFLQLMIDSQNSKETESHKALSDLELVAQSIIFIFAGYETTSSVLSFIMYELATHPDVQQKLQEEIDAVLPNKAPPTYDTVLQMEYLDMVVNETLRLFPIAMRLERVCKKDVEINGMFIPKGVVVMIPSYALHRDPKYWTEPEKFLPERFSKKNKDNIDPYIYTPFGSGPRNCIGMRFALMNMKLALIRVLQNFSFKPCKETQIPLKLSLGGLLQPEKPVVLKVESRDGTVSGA

`COc1ccc(C(=O)C(Cn2ccnc2)NC(=O)c2cnc(-c3cccc(F)c3)nc2)cc1` (racemic): the inhibition at 10 min, 10 µM worked out at 89.8% at CYP2C9; 38.4% against CYP1A2; 92.3% against CYP3A4; 72.3% at CYP2D6; 89.4% on CYP2C19. Moreover, the Activity result with DU-145, with MDA-MB-231 and with L929 was “Non-Toxic” each time. For the same compound, the MIC was 0.25 µg/mL (≈ 0.561 µM) with Candida albicans [1]; 1 µg/mL (≈ 2.24 µM) in the series with Pichia kudriavzevii; 1 µg/mL (≈ 2.24 µM) with Candida albicans [4]; 1 µg/mL (≈ 2.24 µM) with Nakaseomyces glabratus; 1 µg/mL (≈ 2.24 µM) with Candida parapsilosis; 32 µg/mL (≈ 71.8 µM) with Cryptococcus neoformans. The minimal inhibitory concentration (MIC) in the series on Candida tropicalis is 0.25 µg/mL (≈ 0.561 µM). Further, the CLH in [2] was found to be 94 µL/min/mg. For the same compound, the remaining at 1 h in series [3] is 6.33%. Besides, the half-life in [5] amounted to 14.8 min.
Turning to `Cc1ccc(C(=O)C(Cn2ccnc2)NC(=O)c2cnc(-c3cccc(F)c3)nc2)cc1` (racemic), the Activity result with DU-145, with MDA-MB-231 and in the series on L929 was “Non-Toxic” throughout. In addition, the minimal inhibitory concentration (MIC) in the series with Candida albicans [1] stood at 1 µg/mL (≈ 2.33 µM); with Pichia kudriavzevii it was 4 µg/mL (≈ 9.31 µM); in the series with Candida albicans [4] it was 4 µg/mL (≈ 9.31 µM); in the series on Nakaseomyces glabratus, 8 µg/mL (≈ 18.6 µM); in the series on Candida parapsilosis, 4 µg/mL (≈ 9.31 µM); in the series on Cryptococcus neoformans it was 64 µg/mL (≈ 149 µM). Besides, the MIC in the series with Candida tropicalis was 1 µg/mL (≈ 2.33 µM).
On to `O=C(NC(Cn1ccnc1)C(=O)c1ccccc1)c1ccc(-c2ccncc2)cc1` (racemic), for which the MIC with Candida albicans [1] is 8 µg/mL (≈ 20.2 µM); with Pichia kudriavzevii, 16 µg/mL (≈ 40.4 µM); with Candida albicans [4], 16 µg/mL (≈ 40.4 µM); in the series on Nakaseomyces glabratus, greater than 64 µg/mL; with Candida parapsilosis it was greater than 64 µg/mL; in the series on Cryptococcus neoformans it was greater than 64 µg/mL. In the series with Candida tropicalis, the minimal inhibitory concentration (MIC) came to 8 µg/mL (≈ 20.2 µM).
In the case of `Cc1ccc(-c2ncc(C(=O)NC(Cn3ccnc3)C(=O)c3ccccc3)cn2)cc1` (racemic), the minimal inhibitory concentration (MIC) in the series with Candida albicans [1], in the series on Pichia kudriavzevii, in the series with Candida albicans [4], in the series with Nakaseomyces glabratus, in the series with Candida parapsilosis and in the series with Cryptococcus neoformans was greater than 64 µg/mL each time. In addition, the MIC in the series on Candida tropicalis is greater than 64 µg/mL.
As to `O=C(NC(Cn1ccnc1)C(=O)c1ccccc1)c1cnc(-c2cccc(OC(F)(F)F)c2)nc1` (racemic), the MIC in the series on Candida albicans [1], in the series on Pichia kudriavzevii, in the series on Candida albicans [4], in the series with Nakaseomyces glabratus, in the series on Candida parapsilosis and in the series with Cryptococcus neoformans was greater than 64 µg/mL each time. Moreover, the MIC in the series with Candida tropicalis is greater than 64 µg/mL.
For `O=C(NC(Cn1ccnc1)C(=O)c1ccccc1)c1ccc(-c2ccccc2)cn1` (racemic), the MIC with Candida albicans [1], with Pichia kudriavzevii, in the series with Candida albicans [4], with Nakaseomyces glabratus, in the series with Candida parapsilosis and with Cryptococcus neoformans was greater than 64 µg/mL each time. In the series with Candida tropicalis, the MIC was greater than 64 µg/mL.
On to `O=C(NC(Cn1ccnc1)C(=O)c1ccccc1)c1cnc(-c2ccccc2F)nc1` (racemic), for which the MIC with Candida albicans [1], in the series with Pichia kudriavzevii, with Candida albicans [4], with Nakaseomyces glabratus, with Candida parapsilosis and in the series on Cryptococcus neoformans was greater than 64 µg/mL in each case. For the same compound, the minimum inhibitory concentration (MIC) with Candida tropicalis was greater than 64 µg/mL.
Regarding `O=C(NC(Cn1ccnc1)C(=O)c1ccccc1)c1ccc(-c2cncnc2)cc1` (racemic), the minimal inhibitory concentration (MIC) with Candida albicans [1], in the series with Pichia kudriavzevii, with Candida albicans [4], with Nakaseomyces glabratus, in the series on Candida parapsilosis and in the series with Cryptococcus neoformans was greater than 64 µg/mL throughout. Moreover, the minimum inhibitory concentration (MIC) in the series with Candida tropicalis was greater than 64 µg/mL.

Source of the values: ChEMBL document CHEMBL5376019, “Design, synthesis and evaluation of 2-phenylpyrimidine derivatives as novel antifungal agents targeting CYP51” (RSC Med Chem, 2024).
